The values that follow come from ChEMBL document CHEMBL2062427, “Synthesis, chemical reactivity as Michael acceptors, and biological potency of monocyclic cyanoenones, novel and highly potent anti-inflammatory and cytoprotective agents” (J Med Chem, 2012).

Broadly, the IC50 is the concentration at which inhibition is half-maximal.

Series [1] can be described thus: Cytotoxicity against C57BL/6 mouse BMDM cells assessed as LDH release after 24 hrs. The format is cell-based. The conditions noted are these: bone marrow-derived macrophages (BMDM cells). A digest of the protocol:
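Macrophages exposed to compound without LPS for 24 h; culture supernatant assayed for % LDH released as cell-death measure. Averages of 2 independent experiments, SD.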
For orientation: Release of lactate dehydrogenase indicates damage to the cell membrane.

In series [2] the test system is BMDM. The series can be described thus: Antiinflammatory activity in C57BL/6 mouse BMDM cells assessed as inhibition of LPS-stimulated TNFalpha production at 0.5 uM pretreated for 1 hr before LPS challenge after 8 to 24 hrs by immunoassay. The format is functional, cell-based. In short, it runs like this:
(§1)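 Macrophages given compound at 0.5 µM; LPS 100 ng/mL added 1 h after start of compound treatment, for 8 h or 24 h. Supernatants collected at 8 or 24 h and assayed for LDH release (% released, cell death), TNF-α or IL-1β (pg/mL). Averages of 2 independent experiments, SD.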

Series [3] is described as follows: Induction of apoptosis in LPS-stimulated C57BL/6 mouse BMDM cells assessed as LDH release at 0.5 uM pretreated for 1 hr before LPS challenge after 24 hrs. The format is cell-based. In short, it runs like this: as §1
Series [4] deals with RAW264.7. The series can be described thus: Antiinflammatory activity in mouse RAW264.7 cells assessed as inhibition of IFNgamma-stimulated NO production pretreated for 2 hrs before IFNgamma challenge measured after 24 hrs by Griess reaction. The format is functional, cell-based. In short, it runs like this: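 RAW 264.7 cells seeded at 30,000/well in triplicate; next day pre-treated 2 h with DMSO or 2-fold serial dilutions (0–200 nM or 0–10 µM), then IFN-γ 20 ng/mL for 24 h. Medium NO by Griess; viability by WST-1. IC50 from suppression of IFN-γ-induced NO normalized to viability; mean of three independent experiments, SD.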
A general note: Griess reagent forms a coloured azo dye with nitrite.

Series [5] addresses NAD(P)H dehydrogenase [quinone] 1 (Mus musculus) (UniProt Q64669). The series can be described thus: Induction of NQO1 activity in mouse Hepa-1c1c7 cells assessed as concentration require to double the specific enzyme activity after 48 hrs. Type of series: cell-based. In short, it runs like this: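 Hepa1c1c7 cells, 10,000/well, grown 24 h, then exposed to serial dilutions for 48 h. Potency expressed as concentration doubling NQO1 specific enzyme activity (CD).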

The subject of series [6] is RAW264.7. As to the kind of experiment: Ratio of CDDO IC50 to compound IC50 for antiinflammatory activity in mouse RAW264.7 cells assessed as inhibition of IFNgamma-stimulated NO production. The format is functional.
Series [7] relates to BMDM. The series can be described thus: Antiinflammatory activity in C57BL/6 mouse BMDM cells assessed as inhibition of LPS-stimulated […] production at 0.5 uM pretreated for 1 hr before LPS challenge after 8 to 24 hrs by immunoassay. Type of series: functional, cell-based. A digest of the protocol:
as §1

Series [8] is described as follows: Induction of apoptosis in LPS-stimulated C57BL/6 mouse BMDM cells assessed as LDH release at 0.5 uM pretreated for 1 hr before LPS challenge after 8 hrs. The format is cell-based. A digest of the protocol:
as §1

Series [9] concerns BMDM. As to the kind of experiment: Antiinflammatory activity in C57BL/6 mouse BMDM cells assessed as inhibition of LPS-stimulated TNFalpha production at 0.1 uM pretreated for 1 hr before LPS challenge after 8 to 24 hrs by immunoassay. Type of series: functional, cell-based. A digest of the protocol:
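Macrophages pretreated with compound, then given LPS (100 ng/mL) 1 h after the start of compound exposure for 8 h or 24 h. Culture supernatants were collected at 8 h or 24 h and assayed for secreted TNF-α (pg/mL). Controls were untreated cells and cells given compound without LPS (24 h). Averages of 2 independent experiments; error is standard deviation.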

Series [10] can be described thus: Induction of apoptosis in LPS-stimulated C57BL/6 mouse BMDM cells assessed as LDH release at 0.1 uM pretreated for 1 hr before LPS challenge after 8 hrs. The format is cell-based. In short, it runs like this:
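Cells were compound-treated, and LPS (100 ng/mL) was added 1 h after the start of compound treatment for 8 h. Supernatant lactate dehydrogenase was measured as % LDH released, as a cell-death read-out. Comparison arms were no-LPS (compound 24 h) and untreated cells. Mean of 2 independent experiments, with standard deviation error bars.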

Active and inactive are the calls of the source. The calls are words filed in the database; no cut-off is given here.

NAD(P)H dehydrogenase [quinone] 1 (Mus musculus), sequence (Q64669 whole entry): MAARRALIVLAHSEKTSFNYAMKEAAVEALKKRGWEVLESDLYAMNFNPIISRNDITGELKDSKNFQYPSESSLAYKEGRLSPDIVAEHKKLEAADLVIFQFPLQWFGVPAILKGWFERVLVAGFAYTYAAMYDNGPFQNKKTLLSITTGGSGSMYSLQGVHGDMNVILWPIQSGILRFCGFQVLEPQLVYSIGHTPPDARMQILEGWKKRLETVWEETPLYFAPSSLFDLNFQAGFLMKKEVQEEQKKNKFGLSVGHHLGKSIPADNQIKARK

For the molecule `COC(=O)[C@]12CCC(C)(C)C[C@H]1[C@H]1C(=O)C=C3[C@@]4(C)C=C(C#N)C(=O)C(C)(C)[C@@H]4CC[C@@]3(C)[C@]1(C)CC2` [BARDOXOLONE METHYL], in [1], the MNTC at 24 h worked out at 500 nM. In the series with BMDM [2], the outcome was Active. In series [3], the Activity result was “Not Active”.
In the case of `CC1(C)CC[C@]2(C(=O)O)CC[C@]3(C)[C@H](C(=O)C=C4[C@@]5(C)C=C(C#N)C(=O)C(C)(C)[C@@H]5CC[C@]43C)[C@@H]2C1` [BARDOXOLONE], in the series on RAW264.7 [4], the IC50 was 16.5 nM.
Turning to `CC1(C#N)C=CC(=O)C(C#N)=C1` (stereo not drawn), the IC50 with RAW264.7 [4] turned out to be 219 nM. In [5], the CD came to 58 nM.
Turning to `CC1(C)C=C(C#N)C(=O)C(C)(C)C1`, in the series with RAW264.7 [4], the IC50 came to 1900 nM. The CD in series [5] was found to be 1900 nM.
Regarding `CC#CC1(C)C=CC(=O)C(C#N)=C1` (stereo not drawn), in the series with RAW264.7 [4], the IC50 turned out to be 7.3 nM. Moreover, in series [5], the CD turned out to be 33 nM. Besides, in the series on RAW264.7 [6], the “Ratio IC50” value worked out at 2.
As to `C=CC1(C)C=CC(=O)C(C#N)=C1` (stereo not drawn), in the series on RAW264.7 [4], the IC50 was determined as 170 nM. The CD in series [5] came to 150 nM.
For `COC(=O)C1(C)C=CC(=O)C(C#N)=C1` (stereo not drawn), in the series with RAW264.7 [4], the IC50 was found to be 58 nM. In series [5], the CD was found to be 320 nM.
As for `NC(=O)Nc1sc(-c2ccc(F)cc2)cc1C(N)=O`, the MNTC at 24 h in series [1] stood at 500 nM. Moreover, the outcome in the series with BMDM [2] was Active. Further, in the series on BMDM [7], the outcome was inactive. The Activity entry in series [8] is “Toxic”.
As to `C#CC1(C)C=CC(=O)C(C#N)=C1` (stereo not drawn), the concentration for half-maximal inhibition (IC50) in the series on RAW264.7 [4] was 5.8 nM. The CD in [5] is 22 nM. Besides, the MNTC at 24 h in series [1] is 500 nM. Moreover, the outcome with BMDM [2] and in the series on BMDM [7] was Active. For the same molecule, the Activity entry in series [8] is “Toxic”. In addition, in the series on RAW264.7 [6], the “Ratio IC50” value is listed as 2.
Consider `C#CC1(C)C=C(C#N)C(=O)CC1` (stereo not drawn), for which the IC50 with RAW264.7 [4] was 152 nM. Also, the CD in series [5] is 100 nM.
Turning to `C#C[C@]12C=C(C#N)C(=O)C=C1[C@@]1(C)C=C(C#N)C(=O)C(C)(C)[C@@H]1CC2` (racemic), the MNTC at 24 h in series [1] turned out to be 100 nM. For the same molecule, the outcome in the series with BMDM [9] was Active. Further, the Activity entry in [10] was “Not Active”.
With `CC1(C)C=CC(=O)C(C#N)=C1`, in the series with RAW264.7 [4], the IC50 came out at 305 nM. Moreover, the CD in series [5] was 150 nM.
